Compound activity as filed in PubChem BioAssay.
Only some compounds are listed: those with a hit (about 2.4% of all), similar ones and a draw of the others.
Rtt109 Vps75: blocks Candida albicans Rtt109/Vps75 acetyltransferase activity | purified Rtt109/Vps75, ThioGlo CoA-SH fluorescence, 4 h | inhibition, % at 34.9 µM | hit rate 0.16% among 330,000 | AID 540336;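 active means inhibition of at least 50% in every replicate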
dFosB act-1: activators of mouse delta FosB homodimer. P13346. purified delta FosB, TAMRA-CDK5 oligo fluorescence polarization; percent of positive-control signal above neutral wells. activation, % at 25 µM. hit rate 0.99% among 340,000;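 active means mean activation above about 17%, with every replicate also reaching it, limit read from the data, passing the limit was not always enough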
Target sequence (P13346 whole entry, looked up): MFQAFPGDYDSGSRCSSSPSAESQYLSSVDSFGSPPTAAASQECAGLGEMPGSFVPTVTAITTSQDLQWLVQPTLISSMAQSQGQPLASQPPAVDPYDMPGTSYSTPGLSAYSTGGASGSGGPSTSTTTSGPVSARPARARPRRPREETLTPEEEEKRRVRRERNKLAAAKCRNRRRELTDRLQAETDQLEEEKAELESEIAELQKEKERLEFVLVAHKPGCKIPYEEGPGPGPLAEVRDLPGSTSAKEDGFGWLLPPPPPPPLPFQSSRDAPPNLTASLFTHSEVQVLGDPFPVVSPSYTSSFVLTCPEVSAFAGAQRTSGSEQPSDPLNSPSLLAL
miR122 inh: miR-122 inhibition in Huh7 cells | Huh7 miR-122 Renilla luciferase sensor, 48 h; neutral wells = 0, positive control = 100 | activation (reporter increase), % at 12.5 µM | hit rate 0.3% among 340,000;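 active means mean replicate activation score at least 90 and every replicate individually at or above 90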;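 further: higher luciferase means less miR-122 activity so hits act as miR-122 inhibitors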
GSIS activator: GLuc luminescence reporter in INS-1E cells, primary screen for activators of glucose-dependent secretion of insulin; INS-1E GLuc reporter insulin secretion, 2-3 h; activation, % at 16.6 µM; hit rate 0.61% among 370,000; AID 743287;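 active means lowest replicate activation of at least 40%, so every replicate reaches that level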
Env fusion inh: HIV envelope-mediated fusion inhibition; AID 651610; HeLa-JRFL Env/CEM21 cell fusion, luciferase; hit rate 1.1% among 360,000; inhibition, % at 12.3 µM;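 active means mean replicate inhibition score of at least 50 and every replicate individually at or above 50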
Cneo AK release: Cryptococcus neoformans lysis via adenylate kinase release | C. neoformans lysis, adenylate kinase release luminescence, 4 h; normalised: neutral wells 0, clomiphene wells 100 | AID 651654 | lysis activity, % at 15 µM | hit rate 0.2% among 360,000;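 active means mean lysis activity across replicates of at least 80%, whatever share of replicates individually reach that level; inactive means mean lysis activity below 80%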
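Assay system: Cryptococcus neoformans yeast cells / Dosing: single-point compound dose / Timing: 4 h at 37 °C static, read 1 h later / Measured by: luminescence of released adenylate kinase using an AK detection reagent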
dFosB act-2: activators of mouse delta FosB homodimer DNA binding; shares compounds with dFosB act-1; purified delta FosB, TAMRA-CDK5 oligo fluorescence polarization; normalised: neutral wells 0, positive control 100; activation, % at 24.9 µM; 2,400 tested, under 10 active;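 active means highest replicate activation at or above 34% and every replicate reaching that threshold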;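 further: higher polarization means more probe DNA bound by delta FosB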
Hits are given with their value.

For O=c1[nH]cnc2nc(-c3ccc(N(CCCl)CCCl)cc3)[nH]c12 the results were Rtt109 Vps75 inactive, dFosB act-1 inactive, GSIS activator 57.9, Env fusion inh inactive and Cneo AK release inactive.
Screening Cc1nc2cc(-c3ccc(Cl)cc3)nn2c(C)c1CCC(=O)N1CCC2(CC1)OCCO2 returned Rtt109 Vps75 inactive, dFosB act-1 inactive, miR122 inh inactive, Env fusion inh 79.1 and Cneo AK release inactive.
`C[C@]12CC[C@H]3[C@@H](CC[C@]4(O)C[C@@H](O)CC[C@]34C=O)[C@@]1(O)CC[C@@H]2C1=CC(=O)OC1` gave Rtt109 Vps75 inactive, dFosB act-1 inactive, miR122 inh inactive, GSIS activator inactive, Env fusion inh inactive and Cneo AK release inactive.
Screening C=CCN1[C@@H]2CN(C(C)=O)C[C@H]1C2c1ccc(Br)cc1 (stereo partly specified) returned GSIS activator inactive.
`CN1[C@@H]2CN(CC(F)(F)F)C[C@H]1C2c1ccc(Br)cc1` (stereo partly specified) gave GSIS activator inactive.
`c1ccc(N2[C@@H]3CC[C@H]2c2ccncc2C3)cc1` gave GSIS activator 48.3 and Env fusion inh inactive.
Screening CC12CCC3C(CCC4(O)CC(O)CCC34C=O)C1(O)CCC2C1=CC(=O)OC1 (stereo unspecified) returned Rtt109 Vps75 inactive, dFosB act-1 inactive, miR122 inh 96.1, GSIS activator inactive and Env fusion inh inactive.
`COC(=O)[C@@H]1[C@@H](CO)[C@@H]2Cn3c(ccc(-c4ccncc4)c3=O)[C@H]1N2CCc1ccccc1` gave GSIS activator inactive and Cneo AK release inactive.
For C[C@]12CCC3C(CCC4=CC(O)CC[C@@]43/C=N/O)C1(O)CCC2C1=CC(=O)OC1 (stereo partly specified) the results were Rtt109 Vps75 inactive, dFosB act-1 inactive, GSIS activator inactive and Env fusion inh 93.0.
O=C(Cc1c(-c2ccccc2)nc2ccc(Br)cn12)N1CCCC1 was read as GSIS activator inactive and Env fusion inh inactive.
`CN1[C@@H]2CN(S(C)(=O)=O)C[C@H]1C2c1ccc(Br)cc1` (stereo partly specified) gave GSIS activator inactive.
O=C1NC(=O)C(=Cc2ccccc2[N+](=O)[O-])C(=O)N1 was read as Rtt109 Vps75 inactive, dFosB act-1 inactive and GSIS activator inactive.
`O=C1NC(=O)C(=Cc2cc3c(cc2[N+](=O)[O-])OCO3)C(=O)N1` gave Rtt109 Vps75 73.6, dFosB act-1 inactive, miR122 inh inactive, GSIS activator inactive, Env fusion inh inactive and Cneo AK release inactive.
Screening C=CCN1[C@@H]2CN(CC(F)(F)F)C[C@H]1C2c1ccc(Br)cc1 (stereo partly specified) returned GSIS activator inactive.
For Cc1cc2c(C(C)C)c(O)c(O)c(C=O)c2c(O)c1-c1c(C)cc2c(C(C)C)c(O)c(O)c(C=O)c2c1O the results were miR122 inh inactive, Env fusion inh 60.6 and Cneo AK release inactive.
NCCNc1ccc([N+](=O)[O-])c2cccnc12 was read as Rtt109 Vps75 inactive, dFosB act-1 16.5, GSIS activator inactive, Env fusion inh inactive and dFosB act-2 inactive.
Cc1ccc2c(c1)C1C[N+](C)(CC(=O)c3ccc(Cl)cc3Cl)CCC1N2C(=O)c1ccc(F)cc1 (stereo unspecified) was read as Rtt109 Vps75 56.6, dFosB act-1 inactive, GSIS activator inactive, Env fusion inh inactive and Cneo AK release inactive.
For Cc1ccccc1-n1c(/C=C/c2ccccn2)nc2ccccc2c1=O the results were Rtt109 Vps75 inactive, dFosB act-1 inactive, miR122 inh inactive, GSIS activator inactive, Env fusion inh inactive and Cneo AK release inactive.
Screening CCCNC(=O)[C@H]1[C@H](CO)[C@H]2Cn3c(cccc3=O)[C@H]2N1CC returned GSIS activator inactive.
For CC=Cc1ccc2n(c1=O)C[C@H]1[C@H](CO)[C@@H](C(=O)OC)[C@@H]2N1S(=O)(=O)c1cccc(C)c1 (mixture of isomers) the results were GSIS activator inactive, Env fusion inh inactive and Cneo AK release inactive.
CCC(=NC(C)c1ccccc1)c1c(O)[nH]c(=O)[nH]c1=O (stereo unspecified) was read as Rtt109 Vps75 inactive, dFosB act-1 inactive, miR122 inh inactive, GSIS activator 65.8, Env fusion inh inactive and Cneo AK release inactive.
Screening O=C(O)CCCc1ccc(N(CCCl)CCCl)cc1 returned Rtt109 Vps75 inactive, dFosB act-1 inactive, miR122 inh inactive, GSIS activator inactive, Env fusion inh inactive and Cneo AK release inactive.
Cc1cc(Br)cn2c(CC(=O)N3CCCCC3)c(-c3ccc(F)cc3)nc12 was read as GSIS activator 54.3 and Env fusion inh inactive.
`COC(=O)C[C@H]1CC[C@@H]2NC[C@H](O)COC[C@H]2O1` gave miR122 inh inactive, GSIS activator inactive, Env fusion inh inactive and Cneo AK release inactive.
Screening CC12CC[C@H]3[C@@H](CCC4(O)C[C@H](O)CCC34/C=N/NC(=O)c3ccccc3Cl)C1(O)CCC2C1=CC(=O)OC1 (stereo partly specified) returned Rtt109 Vps75 inactive, dFosB act-1 inactive, GSIS activator inactive and Env fusion inh inactive.
`CN1C2CCC1/C(=C/c1ccccn1)C(=O)/C2=C\c1ccccn1` gave dFosB act-1 inactive, miR122 inh inactive, GSIS activator inactive, Env fusion inh 60.2 and Cneo AK release inactive.
